Screening data from PubChem.
Compounds with a hit are over-represented: about 1.7% of the library has one in this group of screens.
DNMT1 inh – blocks human DNA methyltransferase DNMT1. 360,000 compounds, 0.83% hits. P26358. inhibition (reported as % activation of signal), % at 10 µM. DNMT1 molecular beacon, Hinp1I cleavage, fluorescence; in the data active means inhibition above about 50%
LMPTP block – blocks human LMPTP phosphatase; P24666; recombinant LMPTP-A, OMFP fluorogenic substrate, fluorescence intensity; inhibition, % at 20 µM; 360,000 compounds, 0.22% hits; AID 651560;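 active means compounds that cut the enzyme signal by at least half of the control window in the single-dose screen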;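 further: plate controls were DMSO wells with enzyme plus substrate for no effect and substrate without enzyme for full effect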
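Assay system: LMPTP-A enzyme. Input: 0.625 nM LMPTP-A final. Probe or stimulus: 400 µM OMFP. Compound dosing: single 20 µM dose. Schedule: 50 min dark incubation at room temperature. Detection: fluorescence intensity of OMFP turnover product. Read-out: percent inhibition versus substrate-only and uninhibited controls. Benchmarks: no-enzyme low control, uninhibited high control.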
STEP block – inhibitors of human striatal-enriched phosphatase STEP; inhibition, % at 20 µM; recombinant STEP, OMFP fluorogenic substrate, fluorescence; P54829; 360,000 compounds, 0.25% hits; AID 588621;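 active means inhibition at 20 µM, scaled per plate between control wells, above about 37%, limit read from the data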;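 further: 0% = DMSO with enzyme and substrate and 100% = substrate only without enzyme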
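Assay system: isolated STEP enzyme. Buffer or medium: pH 6.0 Bis-Tris with DTT and Tween 20. Also added: fluorogenic phosphatase substrate OMFP at 25 µM final. Dosing: 20 µM, 1% DMSO. Timing: 20 min reaction, room temperature, in the dark. Measured by: fluorescence intensity, excitation 480 nm, emission 540 nm. Evaluation: normalized % inhibition.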
SUMO1-SIM PPI – modulators of human SUMO1-mediated protein-protein interactions; P63165; inhibition, % at 20 µM; SUMO1 binding to a labelled peptide, TR-FRET, 1 h; 360,000 compounds, 0.33% hits; in the data active means inhibition above about 37%
Scp-1 inhibitor – inhibitors of human Scp-1 phosphatase; Q9GZU7; 340,000 compounds, 0.88% hits; inhibition, % at 20 µM; Recombinant Scp1, phosphopeptide, malachite green phosphate absorbance; AID 493091;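 active means inhibition above about 50% at 20 µM, limit read from the data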;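 further: plate controls were DMSO wells with enzyme for no effect and wells lacking enzyme for full effect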
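Test system: SCP-1 phosphatase catalytic domain, residues 76-261; measured by: colorimetric phosphate reagent with accelerator and stabiliser, absorbance at 630 nm; timing: enzyme reaction 45 min at room temperature, colour 5 min, stabilisation 30 min; also added: Phosphorylated 17-residue peptide substrate; compound dosing: one concentration, 20 µM, with 1.0% DMSO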
Scp-1 conf – confirmation of human Scp-1 phosphatase inhibitors | shares compounds with Scp-1 inhibitor | inhibition, % at 20 µM | AID 540281 | recombinant SCP-1 catalytic domain, phosphate release, malachite green absorbance | 2,500 compounds, 61% hits;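 further: plate controls were DMSO with enzyme for no effect and buffer wells lacking enzyme for full effect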
MG interference – counter-screen for Scp-1 inhibitors: colorimetric interference | 2,500 tested, under 10 active | apparent inhibition (interference), % at 20 µM | shares compounds with Scp-1 inhibitor | Colorimetric interference counterscreen, malachite green absorbance 630 nm;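 further: compounds added after enzyme reaction finished so only phosphate colour detection is probed; plate controls were DMSO wells with completed Scp-1 reaction for no effect and substrate wells lacking enzyme for full effect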
Scp-1 Tm shift – validation of human Scp-1 inhibitors by thermal shift binding; shares compounds with Scp-1 inhibitor; Recombinant SCP1, Sypro Orange thermal shift Tm; thermal shift relative to vanadate control, % at 40 µM; 1,500 compounds, 25% hits; AID 540329;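 active means substances whose mean melting-temperature shift, as a percentage of the reference inhibitor's shift, reaches about 5.3%, limit read from the data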;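 further: 0% = Tm of DMSO wells and 100% = Tm with sodium orthovanadate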
* = called active by the depositor; x = no result shown.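 How the source made its calls, unless noted: active means inhibition of at least 30% at 20 µM; inactive means the rest.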

SMILES	DNMT1 inh	LMPTP block	STEP block	SUMO1-SIM PPI	Scp-1 inhibitor	Scp-1 conf	MG interference	Scp-1 Tm shift
CN(Cc1cnc2nc(N)nc(N)c2n1)c1ccc(C(=O)NC(CCC(=O)O)C(=O)O)cc1 (centres undefined)	0	6	0	4	62*	70*	-7	4
CCOc1cc(/C=N/N=C2/NC(=O)C(CC(=O)O)S2)ccc1OCc1ccccc1Cl (centres undefined)	1	1	8	-3	75*	64*	-17	-17
CCN(C(=O)COC(=O)c1[nH]c(C)c(C(C)=O)c1C)C1CCS(=O)(=O)C1 (centres undefined)	4	-1	-5	-2	70*	-6	-7	x
Cc1ccc2[nH]c3ccccc3c(=O)c2c1	10	1	5	-23	-9	x	x	x
O=C(N/N=C/c1cc2ccccc2nc1Cl)/C(=C/c1cccs1)NC(=O)c1ccccc1	-8	-2	14	9	99*	35*	-8	3
O=C(O)Cn1nc2c3c(cccc3c1=O)-c1ccccc1-2	2	-2	1	-14	0	x	x	x
O=C1NC2c3c(Cl)sc(Cl)c3C(=O)C2O1 (centres undefined)	91*	14	16	9	79*	71*	-11	18*
COc1ccc(C=NNc2ccc([N+](=O)[O-])cc2S(=O)(=O)Nc2ccccc2C(=O)O)cc1OC	-22	2	-3	3	-4	x	x	x
O=C(Nc1nnc(-c2ccc(Cl)s2)o1)C1CC1	-1	0	0	-2	57*	-27	-14	x
CN(C)c1ccc(/C=C2\SC(=O)N(CC(O)Cn3c4ccccc4c4ccccc43)C2=O)cc1 (centres undefined)	-8	4	0	-1	-1	x	x	x
O=c1c(O[C@@H]2O[C@H](CO)C(O)C2O)c(-c2ccc(O)c(O)c2)oc2cc(O)cc(O)c12 (some centres undefined)	14	-1	0	-5	-15	x	x	x
CCn1c(NC)cc(=O)n(C)c1=O	7	0	-1	24	79*	-12	-6	x
C[C@H](CO)N1C[C@H](C)[C@@H](CN(C)Cc2ccc(C(=O)O)cc2)Oc2c(NS(=O)(=O)c3cn(C)cn3)cccc2C1=O	6	-2	-2	3	62*	5	-4	x
CCNC(=S)N1CCN(Cc2ccccc2)CC1	-3	-3	1	0	-6	x	x	x
CC(C)OC(=O)C1C2C=CC3(CN(Cc4cccs4)C(=O)C13)O2 (centres undefined)	1	-1	-1	-3	68*	-12	-10	x
O=C(N/N=C/C=C/c1ccco1)C(O)c1ccccc1 (centres undefined)	39	-1	-1	-2	62*	53*	-11	2
CN(C)CC(C)(C)CNS(=O)(=O)c1cccc(Cl)c1Cl	-1	-2	-5	-3	70*	12	-22	x
O=C1Nc2ccccc2/C1=N/N=C/c1ccc(-c2ccc([N+](=O)[O-])cc2)o1	36	0	16	-12	75*	36*	-14	5.6*
C=CCn1c(SCC(=O)Nc2ccc(F)cc2F)nnc1-c1cnccn1	-2	-1	2	1	1	x	x	x
Oc1ccc(C[C@H]2CN([C@@H](Cc3ccc(O)cc3)CN3CCC[C@@H]3CN3C(=S)NC[C@@H]3Cc3ccccc3)C(=S)N2CC2CCCCCC2)cc1	-37	4	3	3	x	x	x	x
COC(=O)/C(=C\c1ccc([N+](=O)[O-])o1)NC(=O)c1ccccc1	5	0	2	-20	-3	x	x	x
Cn1nnnc1SCC1=C(C(=O)O)N2C(=O)C(NC(=O)Cn3nc(C(F)F)cc3C3CC3)C2SC1 (centres undefined)	9	0	3	2	56*	61*	-13	1
CN(/N=C/c1ccncc1)C1=NCCN1	-1	-2	1	-4	85*	-3	-11	x
COc1ccc(N=Cc2c(O)[nH]c3ccccc23)cc1	-5	-1	2	-13	-2	x	x	x
